Compounds with a hit are over-represented: about 4.9% of the library has one in this group of screens.
WT yeast gro inh: growth inhibition of WT strain, primary screen, mitochondrial fusion inhibitor project, WT and mutant strains, chemical genetic. mitochondrial fusion phenotypic screen. inhibition, % at 10 µM. hit rate 2.1% among 190,000. AID 1362, 2008; in the data active = inhibition above about 58%; tested in S. cerevisiae
NPY1 pot ag: NPY-Y1 receptor potentiators or agonists, primary screen, cell-based. Neuropeptide Y receptor type 1 (Homo sapiens), P25929. NPY-Y1 expressing cells, potentiator/agonist activation. activation, % at 3.6 µM. hit rate 0.37% among 220,000. AID 1304, 2008; in the data active = activation above about 33%, passing the limit was not always enough;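 also: cells stimulated with NPY at EC10 then isoproterenol at EC100; 0% = low agonist plus stimulus and 100% = saturating agonist plus stimulus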
Target sequence (P25929 whole entry, looked up): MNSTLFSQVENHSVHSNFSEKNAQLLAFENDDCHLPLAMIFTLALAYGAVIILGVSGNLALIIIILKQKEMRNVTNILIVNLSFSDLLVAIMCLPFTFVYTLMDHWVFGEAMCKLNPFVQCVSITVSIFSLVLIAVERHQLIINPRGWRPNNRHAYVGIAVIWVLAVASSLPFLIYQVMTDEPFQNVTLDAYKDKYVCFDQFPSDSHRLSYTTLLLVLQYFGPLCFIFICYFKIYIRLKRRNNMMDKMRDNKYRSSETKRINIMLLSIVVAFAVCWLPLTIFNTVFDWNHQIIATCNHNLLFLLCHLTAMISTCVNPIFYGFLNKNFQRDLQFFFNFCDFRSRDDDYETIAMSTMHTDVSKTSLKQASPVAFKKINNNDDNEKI
NPY-Y1 antag: NPY-Y1 receptor antagonists, primary screen, cell-based; Neuropeptide Y receptor type 1 (Homo sapiens), P25929; HEK293-CNG Y1 cells, membrane potential fluorescence; NPY at EC95, then isoproterenol; inhibition, % at 3.6 µM; hit rate 1% among 200,000;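 active = inhibition above the campaign mean inhibition of all tested compounds plus 3 SD, cut at about 20% in these data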;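 also: 0% = DMSO wells given NPY plus isoproterenol and 100% = isoproterenol alone without NPY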
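Assay system: HEK293 Y1/CNG channel cell line; Doses: single compound dose of 3.6 µM, 0.4% DMSO; Timing: dye 3 h, compound 60 min room temperature, stimulation 45 min; Technique: Membrane-potential fluorescent dye readout; Measure: % inhibition of NPY effect.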
NPY-Y2 antag: NPY-Y2 receptor antagonists, primary screen, cell-based | Neuropeptide Y receptor type 2 (Homo sapiens), P49146 | NPY-Y2 expressing cells, antagonist mode | inhibition, % at 2.7 µM | hit rate 0.99% among 140,000 | AID 793, 2007; in the data active = inhibition above about 17%;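 also: 0% = vehicle with agonist challenge and 100% = reference antagonist with challenge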
Target sequence (P49146 whole entry, looked up): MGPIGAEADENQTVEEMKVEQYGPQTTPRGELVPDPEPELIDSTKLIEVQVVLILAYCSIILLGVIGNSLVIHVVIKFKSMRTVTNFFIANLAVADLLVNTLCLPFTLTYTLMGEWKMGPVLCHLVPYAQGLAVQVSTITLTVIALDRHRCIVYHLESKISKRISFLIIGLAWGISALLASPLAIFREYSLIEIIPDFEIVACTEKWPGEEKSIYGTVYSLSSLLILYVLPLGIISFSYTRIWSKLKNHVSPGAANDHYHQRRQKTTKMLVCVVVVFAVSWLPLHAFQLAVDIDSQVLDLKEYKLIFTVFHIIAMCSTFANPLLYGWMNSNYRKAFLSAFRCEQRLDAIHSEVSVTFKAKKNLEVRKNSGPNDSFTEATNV
RAM network inh: inhibitors of the yeast RAM network, primary screen, dse1pr::URA3 reporter, 5-FOA selection. S. cerevisiae dse1pr::URA3 reporter, 5-FOA growth OD615, 2 d; analog-sensitive cbk1-as2 kinase mutant strain. inhibition, % at 50 µM. hit rate 1.8% among 190,000. AID 868, 2007;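 active = inhibition above a set limit, 3 SD over mean compound inhibition, cut at about 8.4% in these data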;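 also: 0% = DMSO-only wells with no growth and 100% = 10 µM 1-NA-PP1 full growth; inhibition rescues growth on 5-FOA so higher OD means more RAM inhibition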
NPY-Y2 PAM-ag: NPY-Y2 potentiators or agonists, primary screen, cell-based | Neuropeptide Y receptor type 2 (Homo sapiens), P49146 | cells expressing NPY-Y2, potentiator/agonist read-out | activation, % at 3.6 µM | hit rate 0.45% among 220,000 | AID 1359, 2008; in the data active = activation above about 27%;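 also: cells stimulated with NPY near EC25 plus isoproterenol at EC100; 0% = vehicle plus submaximal agonist and 100% = vehicle plus saturating agonist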
NPY-Y2 pot conf: NPY-Y2 potentiators or agonists, confirmation, cell-based; shares compounds with NPY-Y2 PAM-ag; cell-based NPY-Y2 potentiator/agonist assay; activation, % at 3.6 µM; hit rate 20% among 450; AID 1539, 2009; in the data active = activation above about 33%
NPY-Y1 counter: NPY-Y1 potentiators or agonists, counter-screen for NPY-Y2 potentiator project, cell-based, fluorescence | Y1 HEK293-CNG cells, membrane potential fluorescence | shares compounds with NPY-Y2 PAM-ag | activation, % at 3.6 µM | hit rate 20% among 450 | AID 1651, 2009; in the data active = activation above about 45%;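 also: cells stimulated with submaximal NPY then isoproterenol with phosphodiesterase inhibitor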
NPY-Y1 agonist 2: NPY-Y1 direct agonists, selectivity assay for NPY-Y2 potentiator project, cell-based, fluorescence. shares compounds with NPY-Y2 PAM-ag. HEK293 Y1-CNGC, membrane potential fluorescence, agonism. activation, % at 3.6 µM. hit rate 37% among 450. AID 1702, 2009;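 active = activation above the mean of DMSO-only control wells plus 3 SD, cut at about 18% in these data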;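 also: cells stimulated with 1 µM isoproterenol plus the PDE inhibitor Ro 20-1724; 0% = isoproterenol with DMSO and no NPY and 100% = 40 nM NPY; Y1 agonists lower the membrane potential dye signal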
CNGC inh: CNGC cAMP sensor activity inhibitors, counter-screen for NPY-Y2 potentiator project, cell-based, HEK293-CNG parental, membrane potential fluorescence. hit rate 32% among 450. isoproterenol cAMP. AID 1703, 2009. inhibition, % at 3.6 µM. shares compounds with NPY-Y2 PAM-ag;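 active = inhibition above the control-well mean plus 3 SD of those wells, cut at about 22% in these data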;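 also: 0% = DMSO with isoproterenol and 100% = DMSO without isoproterenol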
NPY-Y2 ag 2: NPY-Y2 direct agonists, counter-screen for NPY-Y2 potentiator project, cell-based, fluorescence | shares compounds with NPY-Y2 PAM-ag | HEK293 Y2/CNGC cells, membrane potential fluorescence, agonist mode | activation, % at 3.6 µM | hit rate 56% among 450 | AID 1710, 2009;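 active = activation above the mean of solvent-only control wells plus 3 SD, cut at about 10% in these data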;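 also: cells stimulated by isoproterenol with no NPY added so direct agonism is tested; 0% = DMSO with isoproterenol alone and 100% = NPY at EC100 plus isoproterenol; agonism lowers probe fluorescence through less cAMP and CNG channel opening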
Starred values were filed as active, the others as inactive.

Screening Cc1ccccc1NC(=S)N(CCCN1CCOCC1)Cc1cccnc1 returned WT yeast gro inh 1, NPY1 pot ag 0, NPY-Y1 antag -1, RAM network inh 0 and NPY-Y2 PAM-ag 13.
O=[N+]([O-])c1cc(C(F)(F)F)ccc1N1CCC(O)CC1 was read as WT yeast gro inh 10, NPY1 pot ag 8, NPY-Y1 antag -5, RAM network inh 0 and NPY-Y2 PAM-ag -2.
CC(=O)c1cccc(Nc2ccc(-c3ccccc3F)nn2)c1 was read as WT yeast gro inh 1, NPY1 pot ag 16, NPY-Y1 antag 4, RAM network inh 3 and NPY-Y2 PAM-ag -2.
Screening O=C(Cc1ccc(Cl)cc1)Nc1cccc(S(=O)(=O)Nc2ccccc2F)c1 returned WT yeast gro inh -7, NPY1 pot ag 38, NPY-Y1 antag -8, NPY-Y2 antag -4, RAM network inh 8, NPY-Y2 PAM-ag 38*, NPY-Y2 pot conf 14, NPY-Y1 counter 22, NPY-Y1 agonist 2 13, CNGC inh 16 and NPY-Y2 ag 2 20*.
`Cc1nn(Cc2ccc(Cl)cc2)c(C)c1NC(=O)CSc1n[nH]c(C)c1[N+](=O)[O-]` gave WT yeast gro inh -2, NPY1 pot ag 9, NPY-Y1 antag -4, NPY-Y2 antag 1, RAM network inh 1, NPY-Y2 PAM-ag 29*, NPY-Y2 pot conf 13, NPY-Y1 counter 16, NPY-Y1 agonist 2 16, CNGC inh 19 and NPY-Y2 ag 2 27*.
`COC(=O)/C(C(C)=O)=C(/C=C/C=C/N(C)C)N(C)C` gave WT yeast gro inh 2, NPY1 pot ag 3, NPY-Y1 antag 1, NPY-Y2 antag -2, RAM network inh 0 and NPY-Y2 PAM-ag 3.
Screening O=c1[nH][nH]c2ccccc2c1=O returned NPY1 pot ag 1, NPY-Y2 PAM-ag 87*, NPY-Y2 pot conf 2, NPY-Y1 counter 6, NPY-Y1 agonist 2 -12, CNGC inh 0 and NPY-Y2 ag 2 -3.
Screening Cc1[nH]c2ccccc2c1/C=N/Nc1ccccn1 returned WT yeast gro inh 16, NPY1 pot ag 8, NPY-Y1 antag -5, RAM network inh 2 and NPY-Y2 PAM-ag -3.
`O=C1CC(c2cc(F)ccc2F)c2cc3c(cc2N1)CCC3` (configuration not stated) gave WT yeast gro inh -4, NPY1 pot ag 8, NPY-Y1 antag 0, RAM network inh 4 and NPY-Y2 PAM-ag -7.
For CCOc1[nH]n(-c2ccccc2)c(=O)c1C=NCC(=O)OC the results were WT yeast gro inh -8, NPY1 pot ag -3, NPY-Y1 antag 1, RAM network inh 1 and NPY-Y2 PAM-ag -15.
For Cc1ccc(N2C(SCC(=O)O)=NC(=Nc3cccc(C)c3)C23CCCC3)cc1 the results were WT yeast gro inh -11, NPY1 pot ag 23, NPY-Y1 antag 2, RAM network inh 0, NPY-Y2 PAM-ag 70*, NPY-Y2 pot conf -3, NPY-Y1 counter 0, NPY-Y1 agonist 2 -10, CNGC inh 0 and NPY-Y2 ag 2 -8.
For O=C(O)CSCNC(=O)C12CC3CC(CC(C3)C1)C2 the results were WT yeast gro inh 11, NPY1 pot ag -22, NPY-Y1 antag -2, NPY-Y2 antag -1, RAM network inh 1 and NPY-Y2 PAM-ag -6.
For OCCN(CCO)c1ccc(C(c2ccccc2Cl)c2ccc(N(CCO)CCO)cc2Cl)c(Cl)c1 the results were WT yeast gro inh 5, NPY1 pot ag 39, NPY-Y1 antag -9, NPY-Y2 antag -3, RAM network inh 6, NPY-Y2 PAM-ag 34*, NPY-Y2 pot conf 35*, NPY-Y1 counter 47*, NPY-Y1 agonist 2 31*, CNGC inh 37* and NPY-Y2 ag 2 39*.
O=C(Nc1ccc(S(=O)(=O)Nc2nccs2)cc1)c1cc(-c2ccccc2Cl)nc2ccccc12 was read as WT yeast gro inh -10, NPY1 pot ag 10, NPY-Y1 antag -2, NPY-Y2 antag 5, RAM network inh 4, NPY-Y2 PAM-ag 34*, NPY-Y2 pot conf 14, NPY-Y1 counter 17, NPY-Y1 agonist 2 6, CNGC inh 8 and NPY-Y2 ag 2 10.
`CCCOc1ccc(CSc2n[nH]c(C)n2)cc1` gave NPY1 pot ag 21 and NPY-Y2 PAM-ag 24.
CC(C)(C)C(=O)Nc1nnc(SCC(=O)NCc2cccs2)s1 was read as WT yeast gro inh 9, NPY1 pot ag -8, NPY-Y1 antag -1, NPY-Y2 antag 2, RAM network inh 3 and NPY-Y2 PAM-ag -6.
For O=C(Cc1ccccc1)NNC(=O)Nc1cccc(Cl)c1 the results were WT yeast gro inh -19, NPY1 pot ag 11, NPY-Y1 antag -2, NPY-Y2 antag 7, RAM network inh 1 and NPY-Y2 PAM-ag 4.
For COc1cc(OC)c(NC(=O)CCNS(=O)(=O)c2cc(Br)cnc2N)cc1Cl the results were WT yeast gro inh 10, NPY1 pot ag 20, NPY-Y1 antag -4, NPY-Y2 antag -3, RAM network inh 1, NPY-Y2 PAM-ag 48*, NPY-Y2 pot conf 9, NPY-Y1 counter 22, NPY-Y1 agonist 2 14, CNGC inh 14 and NPY-Y2 ag 2 5.

High-throughput results deposited in PubChem by several laboratories.
